Converted amounts (≈) assume the structure as drawn.
Experiments:
[1] = system: Staphylococcus epidermidis; assay: Antibacterial activity against Staphylococcus epidermidis ATCC 12228 after 18 to 24 hrs by twofold serial dilution method; assay type: functional
How it was run: (§1)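 Agar media, standard twofold serial dilution (NCCLS M100-S11 basis). Plates incubated at 35 °C for 18–24 h. MIC taken as the lowest compound concentration giving complete inhibition of visible bacterial growth.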

[2] = system: Staphylococcus aureus; assay: Antibacterial activity against methicillin-resistant Staphylococcus aureus 05-3 after 18 to 24 hrs by twofold serial dilution method; assay type: functional
How it was run: (§2)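 Agar twofold serial dilution MIC. Plates incubated at 35 °C for 18–24 h. MIC taken as the lowest compound concentration giving complete inhibition of visible bacterial growth.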

[3] = system: Staphylococcus epidermidis; assay: Antibacterial activity against methicillin-resistant Staphylococcus epidermidis 05-1 after 18 to 24 hrs by twofold serial dilution method; assay type: functional; how it was run: as §2
[4] = system: Staphylococcus aureus; assay: Antibacterial activity against Staphylococcus aureus ATCC 29213 after 18 to 24 hrs by twofold serial dilution method; assay type: functional; how it was run: as §1
[5] = system: Streptococcus pyogenes; assay: Antibacterial activity against Streptococcus pyogenes 9619 after 18 to 24 hrs by twofold serial dilution method; assay type: functional; how it was run: as §1
[6] = system: Pseudomonas aeruginosa; assay: Antibacterial activity against Pseudomonas aeruginosa 17 after 18 to 24 hrs by twofold serial dilution method; assay type: functional; how it was run: as §1
[7] = system: Shigella sonnei; assay: Antibacterial activity against Shigella sonnei 51592 after 18 to 24 hrs by twofold serial dilution method; assay type: functional; how it was run: as §1
[8] = system: Enterobacter cloacae; assay: Antibacterial activity against Enterobacter cloacae 45301 after 18 to 24 hrs by twofold serial dilution method; assay type: functional; how it was run: as §1
[9] = system: Enterococcus faecalis; assay: Antibacterial activity against Enterococcus faecalis ATCC 29212 after 18 to 24 hrs by twofold serial dilution method; assay type: functional; how it was run: as §1
[10] = Cytotoxicity against african green monkey Vero cells assessed as cell viability after 72 hrs by MTT assay; assay type: cell-based; details: chlorocebus sabaeus
[11] = system: Klebsiella pneumoniae; assay: Antibacterial activity against Klebsiella pneumoniae 7 after 18 to 24 hrs by twofold serial dilution method; assay type: functional; how it was run: as §1
[12] = system: Streptococcus pneumoniae; assay: Antibacterial activity against Streptococcus pneumoniae 97100 after 18 to 24 hrs by twofold serial dilution method; assay type: functional; how it was run: as §1
[13] = system: Escherichia coli; assay: Antibacterial activity against Escherichia coli 26 after 18 to 24 hrs by twofold serial dilution method; assay type: functional; how it was run: as §1

Structure (SMILES) | MIC [1] [µg/mL] | MIC [2] [µg/mL] | MIC [3] [µg/mL] | MIC [4] [µg/mL] | MIC [5] [µg/mL] | MIC [6] [µg/mL] | MIC [7] [µg/mL] | MIC [8] [µg/mL] | MIC [9] [µg/mL] | CC50 at 72 h [10] [µM] | MIC [11] [µg/mL] | MIC [12] [µg/mL] | MIC [13] [µg/mL]
C[C@H]1COc2c(N3CCN(C)CC3)c(F)cc3c(=O)c(C(=O)O)cn1c23.C[C@H]1COc2c(N3CCN(C)CC3)c(F)cc3c(=O)c(C(=O)O)cn1c23.O [LEVOFLOXACIN] | 0.5 | 32 | 32 | 0.25 | 4 | 0.5 | 1 | 0.125 | 1 | > 1000 |  |  | 
CCO/N=C1/CCN(c2c(F)cc3c(=O)c(C(=O)O)cn(CCF)c3c2F)CC1(C)N (centres undefined) | 2 (≈ 4.54 µM) | > 128 | > 128 | 2 (≈ 4.54 µM) | 32 (≈ 72.7 µM) | 128 (≈ 291 µM) | 16 (≈ 36.3 µM) | 16 (≈ 36.3 µM) | 16 (≈ 36.3 µM) | 243 | 4 (≈ 9.08 µM) | 16 (≈ 36.3 µM) | 8 (≈ 18.2 µM)
CCO/N=C1/CCN(c2nc3c(cc2F)c(=O)c(C(=O)O)cn3-c2ccc(F)cc2F)CC1(C)N (centres undefined) | 1 (≈ 2.04 µM) | 128 (≈ 262 µM) | > 128 | 1 (≈ 2.04 µM) | 128 (≈ 262 µM) | 64 (≈ 131 µM) | 16 (≈ 32.7 µM) | 16 (≈ 32.7 µM) | 4 (≈ 8.17 µM) | 31.4 | 8 (≈ 16.3 µM) | 16 (≈ 32.7 µM) | 8 (≈ 16.3 µM)
CO/N=C1\CN(c2nc3c(cc2F)c(=O)c(C(=O)O)cn3C2CC2)CC1CN (centres undefined) [GEMIFLOXACIN] | < 0.03 | 4 (≈ 10.3 µM) | 2 (≈ 5.14 µM) | < 0.03 | 2 (≈ 5.14 µM) | 0.125 (≈ 0.321 µM) | 0.06 (≈ 0.154 µM) | 0.06 (≈ 0.154 µM) | 0.06 (≈ 0.154 µM) |  | 0.5 (≈ 1.28 µM) | 2 (≈ 5.14 µM) | 0.06 (≈ 0.154 µM)
CO/N=C1/CCN(c2nc3c(cc2F)c(=O)c(C(=O)O)cn3-c2ccc(F)cc2F)CC1(C)N (centres undefined) | 2 (≈ 4.21 µM) | > 128 | > 128 | 1 (≈ 2.1 µM) | > 128 | 32 (≈ 67.3 µM) | 8 (≈ 16.8 µM) | 16 (≈ 33.7 µM) | 8 (≈ 16.8 µM) | 259 | 8 (≈ 16.8 µM) | 8 (≈ 16.8 µM) | 8 (≈ 16.8 µM)
CO/N=C1/CCN(c2c(F)cc3c(=O)c(C(=O)O)cn(CCF)c3c2F)CC1(C)N (centres undefined) | 1 (≈ 2.35 µM) | > 128 | > 128 | 1 (≈ 2.35 µM) | 16 (≈ 37.5 µM) | 32 (≈ 75 µM) | 8 (≈ 18.8 µM) | 8 (≈ 18.8 µM) | 8 (≈ 18.8 µM) | 626 | 4 (≈ 9.38 µM) | 16 (≈ 37.5 µM) | 4 (≈ 9.38 µM)

Reference: ChEMBL document CHEMBL1154061, “Synthesis and in vitro antibacterial activity of 7-(4-alkoxyimino-3-amino-3-methylpiperidin-1-yl)fluoroquinolone derivatives” (Eur J Med Chem, 2009)
